In all, about 330,000 compounds went through this assay and about 1,100 (0.33%) were called active. Shown is part of a subset that was picked to be rich in actives. Unmarked numbers belong to inactive results.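 How the source made its calls: active means versus positive control, 20 µM dose yields 30% or more activation; inactive means the rest.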
Experiment: IRE1-XBP1 pathway stimulators – cell-based, CHO-XBP1 luciferase reporter, luminescence, uHTS, primary screen (AID 463104);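 further: 100% = tunicamycin at 10 µg/mL and 0% = DMSO only wells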
Details: IRE1-XBP1 UPR activation, at 20 µM, hits give high values, percent of tunicamycin response, DMSO as zero
Summary of the method: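 incubation = overnight seeding at 37 °C, 6 h compound treatment at 37 °C | assay system = CHO-XBP1 cells stably carrying IRE1-XBP1-driven luciferase reporter | input = 1000 cells per well | detection = luciferase luminescence | dosing = single point, 20 µM final compound, 1% DMSO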

Row | SMILES | activation
1 | CC1CCN(Cc2nc3c(c(=O)n(C)c(=O)n3C)n2CCc2ccccc2)CC1 | -0.91%
2 | CC1(C)C=C2[C@H]3CC[C@@H]4[C@@]5(C)CCC(=O)C(C)(C)[C@@H]5CC[C@@]4(C)[C@]3(C)CC[C@@]2(C(=O)O)CC1 | 2.72%
3 | COc1ccc(C(=O)N2CCN(c3ncccn3)CC2)cc1S(=O)(=O)N1CCOCC1 | 1.37%
4 | COC(=O)c1sccc1NC(=O)COc1ccc(Cl)cc1 | -0.33%
5 | Cc1nc2cc(NC(=O)CSc3nc4c(C)cccc4cc3C#N)ccc2s1 | 30.2% (active)
6 | c1ccc2c(c1)C(=NC1CCCCC1)NC2=NC1CCCCC1 | 3.14%
7 | CSc1nc(-c2ccccc2)nc(C(Cl)Cl)n1 | 31.3% (active)
8 | Cc1cc(N2CCOCC2)nc2ccc(NC(=S)N3CCN(Cc4ccccc4)CC3)cc12 | -2.17%
9 | COc1ccc(C(C)(C)C)cc1NC(=O)CCN1C(=O)C2CCCCC2C1=O (stereo not given) | 0.21%
10 | CC(=O)OCCN(CCCn1c(-c2ccncc2)nc2ccccc21)c1nc(-c2ccc(C)cc2)cs1 | -1.12%
11 | CCC(C(=O)N1CCN(S(=O)(=O)c2sc(C(=O)O)c(C)c2C(=O)O)CC1)c1ccccc1 (stereo not given) | -0.89%
12 | CC(=O)c1ccc(Oc2cc(C)nc(-n3nc(C)cc3C)n2)cc1 | 16.4%
13 | CC(C)=CCCC1(C)C=Cc2c(ccc3c2[nH]c2cc(O)c(C)cc23)O1 (stereo not given) | 46.1% (active)
14 | CC(C)NC(=O)CCCn1c(=S)[nH]c2cc3c(cc2c1=O)OCO3 | 0.7%
15 | O=C(COc1ncnc2ccccc12)NC(=O)NCc1ccccc1 | -0.7%
16 | O=c1c(Cl)c(NCc2ccc(F)cc2Cl)cnn1C12CC3CC(CC(C3)C1)C2 | -1.62%
17 | C=CC[C@@H](CC(=O)N[C@H](CO)Cc1ccccc1)C(=O)N[C@H](C)COC(=O)[C@@H](CC=C)Cc1ccc(F)cc1 | -2.99%
18 | Cc1cc(NC(=O)Nc2c[nH]c(=O)[nH]c2=O)ccc1Br | -0.89%
19 | Cc1ccc2nnn(Cc3cccc(C(C)(C)C)c3O)c2c1 | -2.21%
20 | Cc1ccc(NC(=O)COc2ccc(/C=C3/NC(=O)NC3=O)cc2)cc1 | -3.85%
21 | OC(CNCC1CCCO1)Cn1c2ccc(Br)cc2c2cc(Br)ccc21 (stereo not given) | 69.6% (active)
22 | c1ccc(-n2nnnc2NC2CCCCCC2)cc1 | -3.04%
23 | Clc1ccc(CSc2nnc([C@@H]3CCCN3)o2)cc1 | 0.7%

Row | SMILES | activation
24 | COc1ccccc1CNC(=O)c1ccc(Cl)c(S(=O)(=O)N2CCCC2)c1 | -2.56%
25 | CCOC(=O)COn1c(=O)c(-c2ccc(OCC)cc2)[n+]([O-])c2ccccc21 | 0.06%
26 | CCOc1ccc(S(=O)(=O)Nc2cccc(C(=O)NCC3(N4CCCCC4)CCCCC3)c2)cc1 | 66.6% (active)
27 | Cc1ccc(N2C(=O)CC(N3CCSCC3)C2=O)c(C)c1 (stereo not given) | 2.27%
28 | COc1ccc(OC)c(S(=O)(=O)N2CCCC(C(=O)N3CCC(C(N)=O)CC3)C2)c1 (stereo not given) | 0.16%
29 | Cc1cccc(C)c1NC(=O)C1(N(C(=O)c2ccccn2)c2ccc(O)cc2)CCCCC1 | -2.28%
30 | N#CC(=C1SC=CS1)c1nc(-c2ccccc2)cs1 | 30.8% (active)
31 | O=C(NC(=S)Nc1ccc2oc(=O)ccc2c1)c1ccc(-c2cccc(Cl)c2Cl)o1 | 76.8% (active)
32 | CCN(CC(=O)NCc1ccc(Cl)cc1)C(=O)CSc1ccccc1 | -3.45%
33 | COc1cc(NC(=O)c2[nH]cnc2C(N)=O)cc(C(=O)Nc2cccc(C(F)(F)F)c2)c1 | -2.27%
34 | Cc1ccc(CN2CCN(/N=C/c3cccnc3)CC2)c(C)c1 | 1.33%
35 | Cc1ccc(S(=O)(=O)N(CC(=O)N/N=C/c2ccc(F)cc2)c2cccc3cccnc23)cc1 | 44.4% (active)
36 | N#CC(=C1CCCC1)c1nc(-c2ccc(Cl)cc2)cs1 | -2.04%
37 | O=C(COC(=O)Cc1ccc(Br)cc1)Nc1c(F)c(F)c(F)c(F)c1F | 0.94%
38 | Cc1ccc(Nc2nc(N)nc(CN3CCN(Cc4ccccc4)CC3)n2)cc1Cl | 3.65%
39 | COc1cc(C(=O)NCC(c2ccco2)N2CCCC2)ccc1OCc1ccccc1 (stereo not given) | -1.2%
40 | Cc1ccc(S/C(=N\S(=O)(=O)c2ccc(Cl)cc2)c2ccccc2)cc1 | 43.5% (active)
41 | COCCNC(=O)c1ccc(Cn2c(SCC(=O)NCC3CCCO3)nc3ccc(Br)cc3c2=O)cc1 (stereo not given) | -6.18%
42 | COC(=O)Cc1csc(Nc2c(C)n(C)n(-c3ccccc3)c2=O)n1 | -0.87%
43 | CN(CC(=O)Nc1cccc(F)c1)C(=O)C1CSC2(C)CCC(=O)N12 (stereo not given) | 2.87%
44 | Cc1ccc(SCC(=O)NC(=O)NCc2ccco2)c(C)c1 | 1.4%
45 | CN(Cc1ccccc1)CC(O)COc1ccc(CNCc2cc3ccccc3s2)cc1 (stereo not given) | -0.93%
